The source made the active and inactive calls.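 Rule for the calls, unless noted: active = fluorescence slope after compound addition differing from the mean of all screened samples at 99.7% confidence, in either direction; inactive = the rest.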
How the values were obtained:
[1] = inhibitors of TNFa-induced NFkB p65 translocation, primary screen, imaging, HUVEC, MLSMR starter and 10KST1 sets (AID 438;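 active = inhibition above 20% together with a positive visual image hit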;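 note: compound added about 3h40 before a 20 min TNFalpha stimulation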;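 for inhibition: signal is the nuclear over cytoplasmic p65 intensity ratio per well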); settings: HUVEC TNFa-induced p65 nuclear translocation; cell count: measured here: nuclei count (cytotoxicity indicator), at 2.08 µM; inhibition: at 2 µM, stronger effect = higher value, 0% TNFa-plus-vehicle, 100% no-TNFa wells
[2] = endothelial E-selectin expression blockers – imaging, HUVEC, immunofluorescence, MLSMR starter and 10KST1 sets, primary screen (AID 487;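 active = visually confirmed hit in the image check and inhibition above 20%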;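 for inhibition: signal is fraction of cell area covered by stained E-selectin grains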;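 for nuclei count: 100% = median nuclei count of all wells on the same plate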); settings: HUVEC TNFalpha-induced E-selectin immunofluorescence imaging, at 2 µM; inhibition: stronger effect = higher value; nuclei count: measured here: cell number, toxicity
[3] = Primary imaging screen for DUSP6 inhibitors that restore phospho-Erk in transfected HeLa cells, chemical complementation (AID 609;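 active = compounds giving at least 50% inhibition in the cell-based MKP-3 phosphatase rescue imaging test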;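 for inhibition: phospho-Erk level distribution per well compared with pooled transfected vehicle control wells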); settings: HeLa MKP-3 transfected, phospho-Erk imaging KS statistic, at 10 µM, cells stimulated with TPA for 15 min
[4] = target: Dual specificity protein phosphatase 6 (Homo sapiens) (UniProt Q16828); test: as above; settings: HeLa MKP-3 transfected, phospho-Erk imaging KS statistic; at 10 µM; stronger effect = higher value; cells stimulated with TPA for 15 min
[5] = target: Voltage-gated potassium channel subunit beta-2 (Rattus norvegicus) (UniProt P62483); test: inhibitors of rat Kvbeta2 reductase activity – biochemical, NADPH fluorescence, primary screen (AID 622;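 active = fluorescence slope higher than the sample average by over 3 SD, cut at about -0.22 in these data, passing the limit was not always enough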;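 note: slope of raw intensity against log time taken from 70 to 1610 s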); settings: recombinant KvBeta, 4-cyanobenzaldehyde reduction, at 10 µM, stronger effect = higher value
[6] = target: Voltage-gated potassium channel subunit beta-2 (Rattus norvegicus) (UniProt P62483); test: enhancers of rat Kvbeta2 NADPH turnover – biochemical, NADPH fluorescence, primary screen (AID 623;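 active = NADPH fluorescence slope more negative than the mean of all samples by about 3 SD, 99.7% confidence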;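 note: fluorescence intensity change per second fitted from 20 to 320 s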); settings: Recombinant KvBeta, NADPH fluorescence decrease slope, 10 min; at 10 µM; stronger effect = lower value
[7] = target: Alpha-2C adrenergic receptor (Homo sapiens) (UniProt P18825); test: compounds altering alpha2C-coupled GIRK flux – cell-based, HEK293 alpha2C/GIRK1/2, thallium flux, primary screen (AID 624); settings: thallium flux BTC fluorescence, at 10 µM, actives lie on both sides;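 note: slope of fluorescence ratio to pre-addition baseline per second over 15 to 24 s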
[8] = inhibitors of larval lipid processing in zebrafish, primary screen, whole organism, PED6 fluorescence, gall bladder and intestine (AID 686;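 active = a full or partial loss of lipid-probe fluorescence in the fish gall bladder, intestine or both, judged by eye; inactive = no fluorescence loss, or compound toxic to the fish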;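 note: larvae 5 to 7 days old with five fish per well; signal comes from phospholipase A2 cleavage of quenched PED6 carried via bile; overnight exposure to compound and PED6 before scoring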); settings: Zebrafish larvae PED6 lipid processing, fluorescence scoring; screened at 20 µM (by protocol)
Procedure, shortened: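 Test system – live zebrafish larvae aged 5-7 days, whole organism · Buffer or medium – E3 fish medium · Reagent – quenched phospholipase substrate PED6, 100 nM final, ingested by larvae · Doses – 20 µM single dose · Incubation – overnight compound and PED6 incubation · Technique – visual fluorescence microscopy scoring of gall bladder, gut · Read-out basis – visual per-well fluorescence inhibition score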

[9] = loss of swimming-algae plug formation – whole organism, Chlamydomonas reinhardtii, WT vs cilia-less mutant, absorbance, 96-well, primary screen (AID 463189;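 active = inhibition at or above 50% relative to wild type and mutant plate controls; inactive = inhibition below 50%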;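 note: 0% = wild type cc124 cells in DMSO and 100% = ciliumless bld1 mutant cells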); settings: Chlamydomonas reinhardtii gravitaxis, OD600 absorbance, 2 days; at 10 µM; stronger effect = higher value
[10] = measured here: cell density z-score
[11] = measured here: nuclear c-Myc green intensity z-score
[12] = measured here: nuclear pErk red intensity z-score, stronger effect = higher value

Alpha-2C adrenergic receptor (Homo sapiens), sequence (P18825 whole entry, looked up): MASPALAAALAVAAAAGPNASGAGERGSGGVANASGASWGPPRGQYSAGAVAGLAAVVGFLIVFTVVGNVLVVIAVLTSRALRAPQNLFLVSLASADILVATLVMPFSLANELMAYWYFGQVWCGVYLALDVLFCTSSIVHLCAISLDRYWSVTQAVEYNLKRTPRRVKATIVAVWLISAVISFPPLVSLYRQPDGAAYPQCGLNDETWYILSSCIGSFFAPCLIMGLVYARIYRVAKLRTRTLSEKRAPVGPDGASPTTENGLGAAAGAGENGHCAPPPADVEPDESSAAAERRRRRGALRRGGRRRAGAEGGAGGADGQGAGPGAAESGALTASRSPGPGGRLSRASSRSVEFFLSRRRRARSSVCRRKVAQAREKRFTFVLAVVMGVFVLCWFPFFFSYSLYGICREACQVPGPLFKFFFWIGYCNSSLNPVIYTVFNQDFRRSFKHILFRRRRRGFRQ
Voltage-gated potassium channel subunit beta-2 (Rattus norvegicus), sequence (P62483 whole entry, looked up): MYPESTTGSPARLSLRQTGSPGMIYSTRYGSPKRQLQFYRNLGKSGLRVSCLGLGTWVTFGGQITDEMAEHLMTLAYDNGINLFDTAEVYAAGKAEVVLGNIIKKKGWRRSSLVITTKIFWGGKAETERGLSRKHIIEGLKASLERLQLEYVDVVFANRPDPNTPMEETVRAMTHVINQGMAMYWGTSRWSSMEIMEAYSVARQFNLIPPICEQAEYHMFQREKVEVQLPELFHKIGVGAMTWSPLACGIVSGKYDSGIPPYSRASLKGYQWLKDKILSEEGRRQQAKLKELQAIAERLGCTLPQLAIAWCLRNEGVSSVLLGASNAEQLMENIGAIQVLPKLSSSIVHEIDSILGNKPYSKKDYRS
Dual specificity protein phosphatase 6 (Homo sapiens), sequence (Q16828 whole entry, looked up): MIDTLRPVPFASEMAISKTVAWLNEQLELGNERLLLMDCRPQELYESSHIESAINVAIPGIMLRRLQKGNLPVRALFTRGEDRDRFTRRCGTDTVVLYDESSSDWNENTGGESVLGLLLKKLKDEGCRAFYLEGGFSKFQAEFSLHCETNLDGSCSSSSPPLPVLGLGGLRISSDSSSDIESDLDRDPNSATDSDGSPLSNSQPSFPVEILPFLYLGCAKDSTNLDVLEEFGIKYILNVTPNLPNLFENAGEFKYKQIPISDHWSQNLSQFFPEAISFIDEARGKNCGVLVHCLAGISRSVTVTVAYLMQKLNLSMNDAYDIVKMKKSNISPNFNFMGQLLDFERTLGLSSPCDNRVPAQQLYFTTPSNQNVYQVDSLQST

| Structure (SMILES) | cell count [1] | inhibition [1] | inhibition [2] | nuclei count [2] | z-score [3, 10] | z-score [3, 11] | z-score [3, 12] | inhibition [4] | fluorescence slope [5] | NADPH fluorescence slope [6] | slope [7] | outcome [8] | inhibition [9] |
| --- | --- | --- | --- | --- | --- | --- | --- | --- | --- | --- | --- | --- | --- |
| Nc1ccc2oc3ncccc3c(=O)c2c1 | 518 | -0.6% (inactive) | -52.6% (inactive) | 172% | 1.1 | -0.546 | -0.617 | 22.3% (inactive) | -0.511 (inactive) | -2.4e-05 (inactive) | 0.00436 (inactive) | inactive | -10.9% (inactive) |
| COCCOCCOCCC(=O)NC1CC2CCC1(C)C2(C)C (centres undefined) | 580 | -10.5% (inactive) | 32.9% (inactive) | 158% | 0.451 | -0.414 | -0.476 | 6.51% (inactive) | -0.459 (inactive) | -1.1e-05 (inactive) | 0.00758 (inactive) | inactive | 13.6% (inactive) |
| Cc1coc2c(O)cc3c(c12)OC1(N2CCCCC2)C(=O)NCCCC31 (centres undefined) | 537 | -25.4% (inactive) | -78.3% (inactive) | 144% | -0.8 | 0.13 | 2.15 | -15% (inactive) | -0.515 (inactive) | -4.3e-05 (inactive) | 0.00313 (inactive) | inactive | 19.5% (inactive) |
| Cc1cc(=O)oc(C)c1C(=O)Nc1cccc2nonc12 | 404 | -0.5% (inactive) | -61.8% (inactive) | 132% | 1.68 | -1.68 | -0.173 | -4.7% (inactive) | -0.297 (inactive) | -2.7e-05 (inactive) | 0.00487 (inactive) | inactive | -5.97% (inactive) |
| Cc1nc(N2CCN(Cc3ccccc3)CC2)c(C#N)c2c1COC(C)(C)C2 | 686 | -5.4% (inactive) | -178% (inactive) | 195% | 0.66 | -1.21 | 0.193 | 3.66% (inactive) | -0.487 (inactive) | -0.000123 (inactive) | 0.00373 (inactive) | inactive | -5.61% (inactive) |
| Cc1ccc(C2CC(C(F)(F)F)n3ncc(C(N)=O)c3N2)cc1 (centres undefined) | 506 | -1.3% (inactive) | 4.8% (inactive) | 124% | -0.204 | -0.144 | 1.07 | -7.79% (inactive) | -0.5 (inactive) | -8.2e-05 (inactive) | 0.00506 (inactive) | inactive | 16.3% (inactive) |
| COC(=O)c1ccc(OC(=O)c2ccc(OC)c(OC)c2)c(OC)c1 | 601 | -0.3% (inactive) | 2.2% (inactive) | 142% | 0.251 | -0.0242 | -0.151 | 11.4% (inactive) | -0.491 (inactive) | -0.000121 (inactive) | 0.00612 (inactive) | inactive | 1.14% (inactive) |
| Cc1onc(-c2ccccc2Cl)c1C(=O)N1CCN(c2nc3ccccc3s2)CC1 | 340 | -8.1% (inactive) | -48.8% (inactive) | 168% | 1.76 | -0.608 | -1.2 | 25.4% (inactive) | -0.417 (inactive) | -0.000136 (inactive) | 0.00481 (inactive) | inactive | 13% (inactive) |
| CCOC(=O)CSC1=C(C#N)C(c2ccc(OC)cc2)C2=C(CC(C)(C)CC2=O)N1 (centres undefined) | 362 | -10.7% (inactive) | -126% (inactive) | 174% | 0.65 | -1.25 | -0.233 | -8.59% (inactive) | -0.411 (inactive) | -0.000354 (inactive) | 0.00489 (inactive) | inactive | 25.7% (inactive) |
| CC(=O)N=C(N)Sc1nc2ccccc2[nH]1 | 570 | -2.8% (inactive) | -55% (inactive) | 161% | -0.578 | 0.85 | 0.434 | 22.1% (inactive) | -0.462 (inactive) | -0.000171 (inactive) | 0.00501 (inactive) | inactive | 4.16% (inactive) |
| CC1C[C@@]2(NC(=O)NC2=O)C(C)CN1C (some centres undefined) | 510 | -6.8% (inactive) | -91.9% (inactive) | 118% | 1.06 | -0.13 | -0.779 | -3.98% (inactive) | -0.499 (inactive) | -0.000117 (inactive) | 0.00539 (inactive) | inactive | 6.02% (inactive) |
| COc1ccc(-n2c(=O)c3c4c(sc3n3c(C)nnc23)CC(C)CC4)cc1 (centres undefined) | 617 | 3.9% (inactive) | 15.9% (inactive) | 162% | -1.05 | 0.383 | -0.315 | -0.608% (inactive) | -0.324 (inactive) | 8.8e-06 (inactive) | 0.00514 (inactive) | inactive | 53.4% (active) |
| CCCCOC(=O)CSc1nc(N)c(C#N)c(-c2ccc(OC)cc2)c1C#N | 370 | -0.4% (inactive) | -58.5% (inactive) | 99.4% | -2.23 | 0.0198 | 1.46 | 3.66% (inactive) | -0.52 (inactive) | -6.6e-05 (inactive) | 0.00456 (inactive) | inactive | -17.4% (inactive) |
